Published values gathered from unrelated publications.
Lines come from different studies, so protocols differ.
Melanocortin receptor 4: Melanocortin receptor 4 (Mus musculus, UniProt P56450)
Tspo: Translocator protein (Tspo, Rattus norvegicus, UniProt P16257)
GLP2R: Glucagon-like peptide 2 receptor (GLP2R, Homo sapiens, UniProt O95838)

Structure (SMILES)	target	observed	mode	technique	notes	measurement	value
N=C(N)NCCC[C@H](NC(=O)[C@H](CC(=O)O)NC(=O)[C@H](Cc1c[nH]c2ccccc12)NC(=O)[C@H](CCCNC(=N)N)NC(=O)[C@@H](N)Cc1ccccc1)C(=O)N[C@@H](Cc1ccccc1)C(=O)NCC(=O)O	Melanocortin receptor 4	reporter gene	agonist			EC50	47.4 µM
Cc1nc2ccc(NC(=O)CCNC(=O)CCCc3ccc(CC(C(=O)O)C(=O)O)cc3)cc2s1	L-lactate dehydrogenase A chain (LDHA, Homo sapiens, UniProt P00338)	binding		SPR		Kd	0.058 µM
CNC(=O)[C@@]12C[C@@H]1[C@@H](n1cnc3c(NC4CC4c4ccccc4)nc(C#Cc4ccccc4)nc31)[C@H](O)[C@@H]2O (mixture of isomers)	Tspo	ligand displacement		radioligand		Ki	> 10 µM
N#Cc1ccc(COc2cccc(C3CCN(Cc4nc5ccc(C(=O)O)cc5n4C[C@@H]4CCO4)CC3)n2)c(F)c1	GLP2R	cAMP	agonist			EC50	> 20 µM
CSCC[C@H](N)C(=O)NCC(=O)N[C@@H](Cc1c[nH]cn1)C(=O)N[C@@H](Cc1ccccc1)C(=O)N[C@@H](CCCNC(=N)N)C(=O)N[C@@H](Cc1c[nH]c2ccccc12)C(=O)O	Melanocortin receptor 4	reporter gene	agonist			EC50	41.9 µM
O[C@@H]1[C@H](O)[C@@H]2C[C@@H]2[C@H]1n1cnc2c(NCCc3ccccc3)nc(C#Cc3ccccc3)nc21	Tspo	ligand displacement		radioligand		Ki	> 10 µM
CSCC[C@H](NC(=O)[C@@H](NC(=O)[C@@H](N)Cc1ccc(O)cc1)C(C)C)C(=O)NCC(=O)N[C@@H](Cc1c[nH]cn1)C(=O)N[C@@H](Cc1ccccc1)C(=O)N[C@@H](CCCNC(=N)N)C(=O)N[C@@H](Cc1c[nH]c2ccccc12)C(=O)N[C@@H](CC(=O)O)C(=O)N[C@@H](CCCNC(=N)N)C(=O)O	Melanocortin receptor 4	reporter gene	agonist			EC50	0.66 µM
CC[C@H](C)[C@H](NC(=O)[C@H](Cc1ccccc1)NC(=O)[C@H](CCC(=O)O)NC(=O)[C@H](CCCCN)NC(=O)[C@H](C)NC(=O)[C@H](C)NC(=O)[C@H](CCC(N)=O)NC(=O)CNC(=O)[C@H](CCC(=O)O)NC(=O)[C@H](CC(C)C)NC(=O)[C@H](Cc1ccc(O)cc1)NC(=O)[C@H](CO)NC(=O)[C@H](CO)NC(=O)[C@@H](NC(=O)[C@H](CC(=O)O)NC(=O)[C@H](CO)NC(=O)[C@@H](NC(=O)[C@H](Cc1ccccc1)NC(=O)[C@@H](NC(=O)CNC(=O)[C@H](CCC(=O)O)NC(=O)[C@H](C)NC(=O)[C@@H](N)Cc1c[nH]cn1)[C@@H](C)O)[C@@H](C)O)C(C)C)C(=O)N[C@@H](C)C(=O)N[C@@H](Cc1c[nH]c2ccccc12)C(=O)N[C@@H](CC(C)C)C(=O)N[C@H](C(=O)N[C@@H](CCCCN)C(=O)NCC(=O)N[C@@H](CCCN=C(N)N)C(=O)NCC(=O)O)C(C)C	GLP2R	reporter gene	agonist	luciferase		EC50	> 1 µM
Cc1cc2nc3c(=O)[nH]c(=O)nc-3n(C[C@H](O)[C@H](O)[C@H](O)COP(=O)(O)OP(=O)(O)OC[C@H]3O[C@@H](n4cnc5c(N)ncnc54)[C@H](O)[C@@H]3O)c2cc1C	Dihydrolipoyl dehydrogenase, mitochondrial (DLD, Homo sapiens, UniProt P09622)	binding			lysate	Kd	0.641 µM
CNC(=O)[C@@]12C[C@@H]1[C@@H](n1cnc3c(NCc4cccc(Cl)c4)nc(Cl)nc31)[C@H](O)[C@@H]2O	Tspo	ligand displacement		radioligand		Ki	> 10 µM
N=C(N)NCCC[C@H](NC(=O)[C@@H](N)CC(=O)O)C(=O)N[C@@H](Cc1ccccc1)C(=O)NCC(=O)O	Melanocortin receptor 4	reporter gene	agonist			EC50	> 100 µM
O=C(OC[C@H]1OC[C@H](OC(=O)c2cc(O)c(O)c(O)c2)[C@@H](O)[C@@H]1O)c1cc(O)c(O)c(O)c1	Replicase polyprotein 1ab, main protease (rep, Severe acute respiratory syndrome coronavirus 2, UniProt P0DTD1)	binding		SPR		Kd	1.18 µM
CC/C=C\C/C=C\C/C=C\C/C=C\C/C=C\CCCC(=O)O	Peroxisome proliferator-activated receptor delta (PPARD, Homo sapiens, UniProt Q03181)	reporter gene	agonist	luciferase		EC50	90.5 µM
N=C(N)NCCC[C@H](NC(=O)[C@H](CC(=O)O)NC(=O)[C@H](Cc1c[nH]c2ccccc12)NC(=O)[C@@H](N)CCCNC(=N)N)C(=O)N[C@@H](Cc1ccccc1)C(=O)NCC(=O)O	Melanocortin receptor 4	reporter gene	agonist			EC50	> 100 µM
CNC(=O)[C@@]12C[C@@H]1[C@@H](n1cnc3c(NC)nc(C#Cc4ccccc4)nc31)[C@H](O)[C@@H]2O	Tspo	ligand displacement		radioligand		Ki	> 10 µM
